Only some compounds are listed: those with a hit (about 1.9% of all), similar ones and a draw of the others.
Rin1 Abl inh – inhibitors of Rin1-Abl protein binding, primary screen, biochemical, TR-FRET; 0.4% of 360,000 active; AID 588664, 2011; Tyrosine-protein kinase ABL1 (Homo sapiens) + Ras and Rab interactor 1 (Homo sapiens), …; inhibition, % at 7.35 µM; in the data active = inhibition above about 5%, passing the limit was not always enough
LEDGF integ inh – blockers of LEDGF/p75-dependent integrase strand transfer – biochemical, TR-FRET, high throughput, primary screen; TR-FRET IN-LEDGF/p75 DNA integration, Eu/Cy5; inhibition, % at 3.7 µM; 0.64% of 370,000 active;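 active = inhibition above the screen-wide mean plus 3 SD, cut at about 13% in these data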;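 also: signal is the Cy5 over europium emission ratio at 671 and 618 nm; 0% = plate median of compound wells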
TDP2 absorb – human TDP2 enzyme inhibitors, primary screen, biochemical, epi absorbance, recombinant enzyme; Tyrosyl-DNA phosphodiesterase 2 (Homo sapiens), O95551; AID 720702, 2013; 0.34% of 370,000 active; T5PNP hydrolysis, p-nitrophenol absorbance 415 nm; inhibition, % at 12.8 µM;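 active = inhibition above the mean of all tested compounds plus 3 SD, set per campaign, cut at about 25% in these data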;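 also: 0% = DMSO with enzyme and 100% = buffer with substrate but no TDP2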
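test system = human TDP2 enzyme | input = TDP2 enzyme at 120 nM final | medium = 50 mM Tris-HCl pH 7.5 with Mg2+, KCl, DTT, BSA | also added = T5PNP substrate, 5 mM | times = 2 h at 37 °C | technique = epi absorbance | benchmarks = high control without enzyme, low control DMSO plus TDP2 | replication = each compound tested once, singlicate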
UHRF1 MBD2 ctr – UHRF1 methylated DNA binding inhibitors, primary screen, counter-screen for MBD2 inhibitor project, biochemical, TR-FRET, human UHRF1, single concentration; E3 ubiquitin-protein ligase UHRF1 (Homo sapiens), Q96T88; 0.75% of 370,000 active; inhibition, % at 4.4 µM; UHRF1 binding to methylated oligo; in the data active = inhibition above about 21%;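 also: UHRF1 SRA domain binding a hemimethylated CpG hairpin DNA probe; 0% = median of test compound wells and 100% = reference inhibitor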
MBD2 DNA inh – inhibitors of MBD2 binding to methylated DNA, primary screen, biochemical, TR-FRET, DNA-binding domain, human; Methyl-CpG-binding domain protein 2 (Homo sapiens), Q9UBB5; MBD2 binding to methylated oligonucleotide; inhibition, % at 4.4 µM; 0.31% of 370,000 active; AID 686964, 2013; in the data active = inhibition above about 13%
IN multimer act – HIV-1 IN multimer formation enhancers, counter-screen for LEDGF/p75 integration inhibitor project, biochemical, TR-FRET; TR-FRET HIV-1 integrase multimerization; activation, % at 7.7 µM; 17% of 2,000 active; shares compounds with LEDGF integ inh; in the data active = activation above about 8.9%
TRFRET interf – TR-FRET optical interference artefacts, confirmation, artefact control for LEDGF/p75-dependent integration inhibitor project, biochemical, HIV-1 IN multimerization; shares compounds with LEDGF integ inh; TR-FRET optical interference counterscreen; inhibition, % at 7.7 µM; 2,000 tested, under 10 active; AID 1053135, 2014;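 active = inhibition above the mean over all tested compounds plus 3 SD, which no compound reached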;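 also: 0% = integrase with antibodies and DMSO and 100% = antibodies without integrase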
IN-LEDGF confirm – inhibitors of HIV-1 IN-LEDGF/p75 DNA integration, confirmation, biochemical, TR-FRET. shares compounds with LEDGF integ inh. TR-FRET LEDGF/p75-dependent HIV-1 integration. inhibition, % at 3.7 µM. 36% of 2,000 active. AID 1053136, 2014; in the data active = inhibition above about 14%
An asterisk follows results filed as active; . = not tested or not shown.

SMILES	Rin1 Abl inh	LEDGF integ inh	TDP2 absorb	UHRF1 MBD2 ctr	MBD2 DNA inh	IN multimer act	TRFRET interf	IN-LEDGF confirm
COC(=O)C(C)N(C(=O)c1cccc2ccccc12)c1c(C)cccc1C (configuration not stated)	0	78*	-5	-1	3	2	-6	1
Cc1ccc(N=Cc2cc3c(cc2O)OC(N)=C(C#N)C3c2ccccc2)cc1 (configuration not stated)	2	30*	-1	-1	-2	4	-18	15*
Cc1ccc(O)c(N=Cc2cc(Cc3ccccc3)cc([N+](=O)[O-])c2O)c1	1	19*	-23	-6	-16	3	-15	46*
CCOC(=O)C1=C(O)/C(=C\c2ccc(CNS(=O)(=O)c3ccc(Br)cc3)o2)N=C1C	-3	22*	-3	5	-2	3	-11	-3
C[C@H]1C2CC(OC(=O)Nc3ccccc3C(F)(F)F)C(C2)[C@H]2CCCCN21 (some centres not stated)	.	-1	10	-2	1	.	.	.
CC(=O)c1ccc(N(C(=O)CNC(=O)c2ccco2)C(C(=O)NC2CCCC2)c2ccc(C)o2)cc1 (configuration not stated)	-1	-2	-2	-1	-1	.	.	.
Cc1ccc(NC2c3ncccc3C(=O)N2Cc2ccco2)c(C)c1 (configuration not stated)	-3	20*	17	12	2	0	-2	6
Cc1noc(/C=C/N(C)C)c1S(=O)(=O)N1CCC(C(=O)O)CC1	1	17*	5	3	-1	-1	7	2
COc1ccc(-n2c(COc3ccccc3)nnc2SCc2nc3ccccc3[nH]2)cc1	.	-1	1	-1	-3	.	.	.
COc1cc2c(cc1OC)C(C1(O)CCCCC1)NCC2 (configuration not stated)	1	14*	0	-2	-4	1	-3	-12
Cc1cccc(-n2c(-c3ccccc3)c[nH]c2=S)c1C	6	5	2	1	4	.	.	.
O=C(c1cccc(Br)c1)N1CCC(Oc2cccnc2)CC1	.	4	0	1	-3	.	.	.
O=C1CN(C(=O)C2CCCCC2)C=CN1CCc1ccccc1Br	.	-3	1	6	2	.	.	.
Cn1c2ccccc2c2cc(/C=N/NC(=O)c3cc(O)cc(O)c3)ccc21	-4	4	-6	4	7	.	.	.
CN(C)c1ccc(N=C/C=C2\N(C)c3ccccc3C2(C)C)cc1	-8	15*	3	-9	-19	6	-31	-10
CCOP(=O)(OCC)C(NC(=O)Nc1ccccc1)C(N)=O (configuration not stated)	3	2	-15	2	-6	.	.	.
N#CC1=C(N)Oc2cc(N)ccc2C1c1ccc(Cl)cc1 (configuration not stated)	1	5	-6	-7	-3	.	.	.
CC1(C)Cc2c(c(-c3ccco3)[nH]c(=O)c2C#N)CS1	-3	18*	3	15	-1	-1	5	23*
O=C(NC(Cc1ccccc1)C(=O)O)/C(=C\c1ccco1)NC(=O)c1ccccc1Br (configuration not stated)	-3	16*	-11	0	1	0	-2	1
CCOC(=O)C1(C)CCN1C(=O)c1c(F)cccc1F (configuration not stated)	2	0	0	2	4	.	.	.
Cn1ncc([N+](=O)[O-])c1C(=O)Nc1ccc(-c2nc3ccccc3o2)cc1	0	35*	-1	-3	-6	0	0	-8
Cc1ccc(C(=O)C2CCN(CC(=O)N3CCCC3)CC2)cc1	.	5	-1	5	2	.	.	.
CC1CCCN(CCOCCOc2ccc(Br)cc2Cl)C1 (configuration not stated)	-3	2	18	-2	-1	.	.	.
